A selection: hits, their analogues and other compounds. The true share with any hit is near 3.3%.
SENP7 inh: SENP7 protease inhibition; Q9BQF6; recombinant SENP7, Z-RLRGG-aminoluciferin luminescence, 40 min; inhibition, % at 5 µM; actives 1.5% (n = 330,000); AID 434973;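 active = inhibition above about 50% at the single test dose, limit read from the data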;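 note: plate controls were DMSO with enzyme for no effect and no enzyme buffer wells for full effect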
Target sequence (Q9BQF6 706-1050 limits assumed): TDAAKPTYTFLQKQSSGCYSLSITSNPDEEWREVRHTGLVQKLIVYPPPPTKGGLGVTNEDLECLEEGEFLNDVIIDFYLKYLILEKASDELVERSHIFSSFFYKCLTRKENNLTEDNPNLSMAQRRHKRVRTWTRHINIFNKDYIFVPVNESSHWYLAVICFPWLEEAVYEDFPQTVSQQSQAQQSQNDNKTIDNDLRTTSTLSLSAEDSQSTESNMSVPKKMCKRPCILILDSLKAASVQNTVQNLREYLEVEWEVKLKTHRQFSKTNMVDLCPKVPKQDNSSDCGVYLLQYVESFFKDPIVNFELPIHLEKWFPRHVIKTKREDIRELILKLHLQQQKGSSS
SENP1 FRET inh: SENP1 (human) catalytic domain inhibition | Q9P0U3 | recombinant SENP1 catalytic domain, CyPet-SUMO1-YPet FRET cleavage | inhibition, % at 10 µM | actives 0.21% (n = 360,000);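 active = inhibition at least 30% at 10 µM, raw YFP signal under a set limit, fluorescence ratio 0.5 to 1.5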;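 note: 0% = enzyme with DMSO and 100% = no enzyme wells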
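Compound: 10 µM single point, 0.5% DMSO; Test system: hSENP1 catalytic domain, recombinant; Timing: 50 min reaction at room temperature; Technique: FRET, CFP and YFP emission; Control set: no-enzyme wells low, DMSO-plus-enzyme wells high control.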
NRP1-CendR mod: NRP-1/CendR interaction modulation; O14786; FAM-RPARPAR peptide binding to NRP-1, fluorescence polarization; inhibition, % at 25 µM; actives 0.85% (n = 360,000);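 active = inhibition or corrected inhibition above about 18%, plus a signal ratio from 0.5 to 1.5, limit read from the data, passing the limit was not always enough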
SENP8 block-1: SENP8 (human) protease inhibition; Q96LD8; recombinant SENP8, Nedd8 substrate fluorescence; inhibition, % at 20 µM; actives 0.64% (n = 360,000); AID 602440; in the data active = inhibition mostly above about 40%, no sharp cut-off; inactive = mostly below about 27%
Target sequence (Q96LD8 whole entry, looked up): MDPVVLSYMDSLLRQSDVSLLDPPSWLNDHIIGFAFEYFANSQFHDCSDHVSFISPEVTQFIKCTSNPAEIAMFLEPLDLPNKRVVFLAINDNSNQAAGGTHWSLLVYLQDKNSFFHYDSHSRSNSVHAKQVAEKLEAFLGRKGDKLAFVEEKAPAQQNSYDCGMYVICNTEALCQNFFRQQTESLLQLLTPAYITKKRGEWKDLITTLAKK
SENP6 block: blocks the human protease SENP6; Q9GZR1; Recombinant SENP6 catalytic domain, aminoluciferin luminescence; inhibition, % at 10 µM; actives 1.8% (n = 330,000); AID 2599;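 active = inhibition above about 50% at the single tested dose, limit read from the data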;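 note: plate controls were DMSO wells with enzyme for no effect and DMSO wells lacking enzyme for full effect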
SENP8 block-2: SENP8 protease inhibition; AID 2540; inhibition, % at 10 µM; purified SENP8, Z-RLRGG-aminoluciferin cleavage, luminescence; actives 1.2% (n = 330,000); in the data active = inhibition above about 50%
SENP8 confirm: confirmation of human SENP8 protease inhibitors. shares compounds with SENP7 inh. Recombinant SENP8, Z-RLRGG-aminoluciferin luminescence, 60 min. inhibition, % at 12.5 µM. actives 40% (n = 6,200);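 active = mean inhibition across replicates above about 50%, limit read from the data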
SENP6 confirm: human SENP6 inhibition, confirmed; shares compounds with SENP7 inh; recombinant SENP6, Z-RLRGG-aminoluciferin luminescence; AID 488915; actives 58% (n = 6,200); inhibition, % at 12.5 µM
SENP7 confirm: human SENP7 inhibition, confirmed | shares compounds with SENP7 inh | recombinant SENP7, Z-RLRGG-aminoluciferin luminescence, 40 min | inhibition, % at 12.5 µM | actives 69% (n = 6,200) | AID 488917
Casp3 select: caspase-3 inhibition (SENP selectivity assay); shares compounds with SENP7 inh; purified caspase-3, Z-DEVD-aminoluciferin luminescence, 60 min; inhibition, % at 12.5 µM; actives 60% (n = 6,200); AID 488918;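 active = mean inhibition above about 50%, limit read from the data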;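 note: plate controls were enzyme with DMSO for no effect and wells without caspase-3 for full effect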
Luc interf: interferes with luciferase luminescence in SENP counter-screen; AID 488919; actives 39% (n = 6,200); shares compounds with SENP7 inh; Pre-incubated SENP8/Z-RLRGG-aminoluciferin, luciferase luminescence interference; inhibition, % at 12.5 µM;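 active = mean inhibition above about 50% when retested at one dose, limit read from the data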;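 note: plate controls were DMSO wells with completed reaction for no effect and substrate without enzyme for full effect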
Active calls of the source: *.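 Rule for the calls, unless noted: active = mean inhibition above about 50% in the one-dose retest (limit read from the data); inactive = the rest.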

How did Oc1ccc(N=Nc2c(O)ccc3ccccc23)cc1 do in these assays?
SENP7 inh: -5; SENP1 FRET inh: 10; NRP1-CendR mod: -19; SENP8 block-1: 9; SENP6 block: 69*; SENP8 block-2: 64*; SENP8 confirm: 67*; SENP6 confirm: 68*; SENP7 confirm: 72*; Casp3 select: 12; Luc interf: 18

What do the screens show for `COc1ccc(CSc2nnnn2-c2ccc(C(N)=O)cc2)cc1[N+](=O)[O-]`?
SENP7 inh: 6; SENP1 FRET inh: 1; NRP1-CendR mod: -10; SENP8 block-1: 9; SENP6 block: 17; SENP8 block-2: -3

How did Oc1c(Br)cc(Br)cc1CNc1cccc2cccnc12 do in these assays?
SENP7 inh: 88*; SENP1 FRET inh: -23; NRP1-CendR mod: -3; SENP8 block-1: -70; SENP6 block: 85*; SENP8 block-2: 91*; SENP8 confirm: 4; SENP6 confirm: 21; SENP7 confirm: 22; Casp3 select: 4; Luc interf: -3

How did O=C(O)c1cc(N/N=C/c2ccc3c(c2)OCCO3)ccc1Cl do in these assays?
SENP1 FRET inh: 0; NRP1-CendR mod: -6; SENP8 block-1: -69

How did CC(C)[C@H](NS(=O)(=O)c1ccccc1)C(=O)OCC(=O)NC(=O)c1cccn1C do in these assays?
SENP7 inh: 11; SENP1 FRET inh: -2; NRP1-CendR mod: 3; SENP8 block-1: 3; SENP6 block: 60*; SENP8 block-2: 27; SENP8 confirm: 47; SENP6 confirm: 38; SENP7 confirm: 68*; Casp3 select: 61*; Luc interf: 9

How did Oc1[nH]c2ccccc2c1N=Nc1cccc(Cl)c1 do in these assays?
SENP7 inh: 64*; SENP1 FRET inh: 0; NRP1-CendR mod: -19; SENP8 block-1: 24; SENP6 block: 36; SENP8 block-2: 47; SENP8 confirm: -20; SENP6 confirm: -2; SENP7 confirm: 14; Casp3 select: 8; Luc interf: -5

How did COc1ccccc1/C=C1\CCC(C2CCCC2)C1=O (configuration not stated) do in these assays?
SENP7 inh: -9; SENP1 FRET inh: 1; NRP1-CendR mod: 1; SENP8 block-1: 14; SENP6 block: 7; SENP8 block-2: -1

What do the screens show for `Cc1ccc(C(=O)N/N=C/c2ccc(-c3cccc(Cl)c3)o2)cn1`?
SENP7 inh: -6; SENP1 FRET inh: 0; NRP1-CendR mod: -14; SENP8 block-1: -436; SENP6 block: -17; SENP8 block-2: -1

Results for Cc1ccc(C(=O)c2cc3ccccc3o2)cc1 ?
SENP7 inh: 56*; SENP1 FRET inh: 2; NRP1-CendR mod: 19; SENP8 block-1: 17; SENP6 block: 77*; SENP8 block-2: 44; SENP8 confirm: 32; SENP6 confirm: 60*; SENP7 confirm: 86*; Casp3 select: 52*; Luc interf: 59*

How did CCOc1ccc(OCC(=O)Nc2nccs2)cc1 do in these assays?
SENP7 inh: 98*; SENP1 FRET inh: -2; NRP1-CendR mod: 10; SENP8 block-1: 18; SENP6 block: 97*; SENP8 block-2: 95*; SENP8 confirm: 97*; SENP6 confirm: 97*; SENP7 confirm: 102*; Casp3 select: 98*; Luc interf: 88*

Results for Cc1ccc(NC2=C/C(=N/S(=O)(=O)c3cccs3)c3ccccc3C2=O)cc1 ?
SENP7 inh: 69*; SENP1 FRET inh: 4; NRP1-CendR mod: -1; SENP8 block-1: 94*; SENP6 block: 77*; SENP8 block-2: 46; SENP8 confirm: 10; SENP6 confirm: 54*; SENP7 confirm: 12; Casp3 select: 3; Luc interf: -5

What do the screens show for `O=C(O)c1cccc(N/N=C/c2cc(Br)cc(Br)c2O)c1`?
SENP7 inh: 2; SENP1 FRET inh: -83; NRP1-CendR mod: -6; SENP8 block-1: -3; SENP6 block: 77*; SENP8 block-2: 74*; SENP8 confirm: 39; SENP6 confirm: 90*; SENP7 confirm: 95*; Casp3 select: 5; Luc interf: 77*

What do the screens show for `Cc1noc(C)c1S(=O)(=O)Nc1ccc2c(c1)C(=O)N([C@@H](C)CO)C[C@H](C)[C@@H](CN(C)Cc1ccc(C(F)(F)F)cc1)OCCCC[C@H](C)O2`?
SENP1 FRET inh: -2; NRP1-CendR mod: -9; SENP8 block-1: 6

How did Cc1ccc(S(=O)(=O)N2[C@H](CC(=O)OCc3ccccc3)OC[C@@H]2C(C)C)cc1 do in these assays?
SENP1 FRET inh: 0; NRP1-CendR mod: -2; SENP8 block-1: 16

What do the screens show for `COc1cccc(C(=O)N2CCCc3ccccc32)c1OC`?
SENP1 FRET inh: 1; NRP1-CendR mod: 0; SENP8 block-1: 22

Results for COc1ccc(S(=O)(=O)N2CCC(C(=O)N[C@H](C(=O)NCc3ccccc3)C(C)C)CC2)cc1 ?
SENP1 FRET inh: 0; NRP1-CendR mod: -12; SENP8 block-1: 14

Results for Cc1ccc(S(=O)(=O)N2CCN(c3ccc([N+](=O)[O-])c(Sc4nncn4C)c3)CC2)cc1 ?
SENP7 inh: 2; SENP1 FRET inh: -4; NRP1-CendR mod: -7; SENP8 block-1: 28; SENP6 block: 0; SENP8 block-2: -6

What do the screens show for `O=C(NCC1CCCCC1)c1ccc([N+](=O)[O-])cc1`?
SENP7 inh: 2; SENP1 FRET inh: 1; NRP1-CendR mod: 6; SENP8 block-1: 12; SENP6 block: 9; SENP8 block-2: 6

What do the screens show for `COC(=O)[C@@]12C[C@@H](CC(=O)NCCC(C)C)C(=O)N(Cc3ccccc3)C1=CCC(C)(C)C2`?
SENP1 FRET inh: 1; NRP1-CendR mod: 10; SENP8 block-1: 19

How did COc1cc2ccccc2cc1C(=O)Nc1ccc(C)cc1 do in these assays?
SENP7 inh: -8; SENP1 FRET inh: -4; NRP1-CendR mod: 2; SENP8 block-1: 9; SENP6 block: 28; SENP8 block-2: 1

How did CCn1c(=O)c(C(=O)NCc2ccccc2)c(O)c2ccccc21 do in these assays?
SENP7 inh: -4; SENP1 FRET inh: 2; NRP1-CendR mod: -6; SENP8 block-1: -26; SENP6 block: -9; SENP8 block-2: -5
